In brackets after ≈: the same amount, converted by molar mass.
What was measured:
Format in all cases: functional
Escherichia coli [1] = assay: Antibacterial activity against Escherichia coli NIHJ JC-2
Method in brief: (§1)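 Twofold agar dilution on Mueller-Hinton agar (pH 7.4). Inocula of approximately 10⁶ colony-forming units; growth read after 20-h incubation at 37 °C. MIC is given in micrograms per milliliter.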

Pseudomonas aeruginosa [2] = assay: Antibacterial activity against Pseudomonas aeruginosa Tsuchijima; method in brief: as §1
Staphylococcus aureus [3] = assay: Antibacterial activity against Staphylococcus aureus 209PJC-1; method in brief: as §1
Escherichia coli [4] = assay: Median effective dose against Escherichia coli P-5101 causing systemic infections.
Method in brief: (§2)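 Male Std-ddY mice (20 ± 2 g), groups of 10 or more, infected ip with E. coli P-5101 (9×10^6 cells). Compounds were suspended in 0.2% sodium carboxymethylcellulose and dosed orally at 0 and 6 h postinfection. Survival was scored after 1 week and the ED50 derived in mg/kg.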

Staphylococcus aureus [5] = assay: Median effective dose against Staphylococcus aureus 50774 causing systemic infections
Method in brief: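 Systemic infection given iv with S. aureus 50774 (5×10^8 cells) to male Std-ddY mice (20 ± 2 g), 10 or more per group. Oral dosing of compound suspended in 0.2% sodium carboxymethylcellulose at 0 and 6 h postinfection. ED50 in mg/kg from survival scored after 2 weeks.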

Pseudomonas aeruginosa [6] = assay: Median effective dose against Pseudomonas aeruginosa 12 causing systemic infections
Method in brief: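 Male Std-ddY mice (20 ± 2 g), groups of 10 or more, infected ip with P. aeruginosa 12 (4×10^3 cells). Compounds were suspended in 0.2% sodium carboxymethylcellulose and given orally at 0 and 6 h postinfection. Survival was scored after 1 week and the ED50 derived in mg/kg.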

Escherichia coli [7] = assay: Median effective dose against Escherichia coli P-5101 causing systemic infections; method in brief: as §2

| SMILES | MIC (Escherichia coli [1]) | MIC (Pseudomonas aeruginosa [2]) | MIC (Staphylococcus aureus [3]) | ED50 (Escherichia coli [4]) | ED50 (Staphylococcus aureus [5]) | ED50 (Pseudomonas aeruginosa [6]) | ED50 (Escherichia coli [7]) |
| --- | --- | --- | --- | --- | --- | --- | --- |
| CCn1cc(C(=O)O)c(=O)c2cc(F)c(N3CCN(Cc4ccccc4)CC3)nc21 | 6.25 µg/mL (≈ 15.2 µM) | 12.5 µg/mL (≈ 30.5 µM) | 0.78 µg/mL (≈ 1.9 µM) | – | – | – | – |
| CCn1cc(C(=O)O)c(=O)c2cc(F)c(N3CCNC(=O)C3)nc21 | 0.78 µg/mL (≈ 2.33 µM) | 12.5 µg/mL (≈ 37.4 µM) | 6.25 µg/mL (≈ 18.7 µM) | – | – | – | – |
| CCCCN1CCN(c2nc3c(cc2F)c(=O)c(C(=O)O)cn3CC)CC1 | 3.13 µg/mL (≈ 8.31 µM) | 25 µg/mL (≈ 66.4 µM) | 3.13 µg/mL (≈ 8.31 µM) | – | – | – | – |
| CCn1cc(C(=O)O)c(=O)c2cc(C#N)c(N3CCCC3)nc21 | 12.5 µg/mL (≈ 40 µM) | 25 µg/mL (≈ 80 µM) | 3.13 µg/mL (≈ 10 µM) | – | – | – | – |
| CCn1cc(C(=O)O)c(=O)c2cc(C#N)c(N3CCN(C)CC3)nc21 | 1.56 µg/mL (≈ 4.57 µM) | 12.5 µg/mL (≈ 36.6 µM) | 12.5 µg/mL (≈ 36.6 µM) | – | – | – | – |
| CCn1cc(C(=O)O)c(=O)c2cc(F)c(NCCN)nc21 | 6.25 µg/mL (≈ 21.2 µM) | 50 µg/mL (≈ 170 µM) | 25 µg/mL (≈ 85 µM) | – | – | – | – |
| CCn1cc(C(=O)O)c(=O)c2cc(F)c(N3CCSCC3)nc21 | 3.13 µg/mL (≈ 9.28 µM) | 12.5 µg/mL (≈ 37.1 µM) | 1.56 µg/mL (≈ 4.62 µM) | – | – | – | – |
| CCn1cc(C(=O)O)c(=O)c2cc(F)c(N3CCCC3)nc21 | 1.56 µg/mL (≈ 5.11 µM) | 3.13 µg/mL (≈ 10.3 µM) | 0.39 µg/mL (≈ 1.28 µM) | – | – | – | – |
| CCn1cc(C(=O)O)c(=O)c2ccc(N3CCCC3)nc21 | 25 µg/mL (≈ 87 µM) | > 100 µg/mL | 12.5 µg/mL (≈ 43.5 µM) | – | – | – | – |
| CCn1cc(C(=O)O)c(=O)c2cc([N+](=O)[O-])c(N3CCCC3)nc21 | 100 µg/mL (≈ 301 µM) | > 100 µg/mL | 25 µg/mL (≈ 75.2 µM) | – | – | – | – |
| CCC(C)N1CCN(c2nc3c(cc2F)c(=O)c(C(=O)O)cn3CC)CC1 (configuration not stated) | 3.13 µg/mL (≈ 8.31 µM) | 25 µg/mL (≈ 66.4 µM) | 1.56 µg/mL (≈ 4.14 µM) | – | – | – | – |
| O=C(O)c1cn(CCF)c2nc(N3CCNCC3)c(F)cc2c1=O | 0.2 µg/mL (≈ 0.591 µM) | 0.78 µg/mL (≈ 2.31 µM) | 0.39 µg/mL (≈ 1.15 µM) | – | – | – | – |
| CCCN1CCN(c2nc3c(cc2F)c(=O)c(C(=O)O)cn3CC)CC1 | 1.56 µg/mL (≈ 4.3 µM) | 12.5 µg/mL (≈ 34.5 µM) | 1.56 µg/mL (≈ 4.3 µM) | – | – | – | – |
| CN1CCN(c2nc3c(cc2F)c(=O)c(C(=O)O)cn3CCF)CC1 | 0.2 µg/mL (≈ 0.568 µM) | 1.56 µg/mL (≈ 4.43 µM) | 0.78 µg/mL (≈ 2.21 µM) | – | – | – | – |
| CCn1cc(C(=O)O)c(=O)c2cc([N+](=O)[O-])c(N3CCNCC3)nc21 | 6.25 µg/mL (≈ 18 µM) | 25 µg/mL (≈ 72 µM) | 6.25 µg/mL (≈ 18 µM) | – | – | – | – |
| CCN1CCN(c2nc3c(cc2F)c(=O)c(C(=O)O)cn3CC)CC1 | 0.78 µg/mL (≈ 2.24 µM) | 3.13 µg/mL (≈ 8.98 µM) | 0.78 µg/mL (≈ 2.24 µM) | – | – | – | – |
| CCn1cc(C(=O)O)c(=O)c2cc(F)c(N3CCCCCCC3)nc21 | 25 µg/mL (≈ 72 µM) | > 100 µg/mL | 12.5 µg/mL (≈ 36 µM) | – | – | – | – |
| CCn1cc(C(=O)O)c(=O)c2cc(F)c(N)nc21 | 1.56 µg/mL (≈ 6.21 µM) | 50 µg/mL (≈ 199 µM) | > 100 µg/mL | – | – | – | – |
| CCn1cc(C(=O)O)c(=O)c2cc([N+](=O)[O-])c(N3CCN(C)CC3)nc21 | 3.13 µg/mL (≈ 8.66 µM) | 50 µg/mL (≈ 138 µM) | 12.5 µg/mL (≈ 34.6 µM) | – | – | – | – |
| C=Cn1cc(C(=O)O)c(=O)c2cc(F)c(N3CCN(C)CC3)nc21 | 0.2 µg/mL (≈ 0.602 µM) | 0.78 µg/mL (≈ 2.35 µM) | 3.13 µg/mL (≈ 9.42 µM) | 1.1 mg/kg | 10.5 mg/kg | 3.7 mg/kg | – |
| CCn1cc(C(=O)O)c(=O)c2cc(F)c(N3CCOCC3)nc21 | 3.13 µg/mL (≈ 9.74 µM) | 6.25 µg/mL (≈ 19.5 µM) | 1.56 µg/mL (≈ 4.86 µM) | – | – | – | – |
| CCn1cc(C(=O)O)c(=O)c2cc(F)c(N3CCCNCC3)nc21 | 0.78 µg/mL (≈ 2.33 µM) | 1.56 µg/mL (≈ 4.67 µM) | 1.56 µg/mL (≈ 4.67 µM) | – | – | – | – |
| CCn1cc(C(=O)O)c(=O)c2ccc(C)nc21 [NALIDIXIC ACID] | 1.56 µg/mL (≈ 6.72 µM) | 50 µg/mL (≈ 215 µM) | – | – | – | – | – |
| CCn1cc(C(=O)O)c(=O)c2cc(F)c(N3CCCCCC3)nc21 | 6.25 µg/mL (≈ 18.7 µM) | 50 µg/mL (≈ 150 µM) | 3.13 µg/mL (≈ 9.39 µM) | – | – | – | – |

Second part, led by results:

| MIC (Escherichia coli [1]) | MIC (Pseudomonas aeruginosa [2]) | MIC (Staphylococcus aureus [3]) | SMILES | ED50 (Escherichia coli [4]) | ED50 (Staphylococcus aureus [5]) | ED50 (Pseudomonas aeruginosa [6]) | ED50 (Escherichia coli [7]) |
| --- | --- | --- | --- | --- | --- | --- | --- |
| 6.25 µg/mL (≈ 19.6 µM) | 12.5 µg/mL (≈ 39.1 µM) | 0.78 µg/mL (≈ 2.44 µM) | CCn1cc(C(=O)O)c(=O)c2cc(F)c(N3CCCCC3)nc21 | – | – | – | – |
| 3.13 µg/mL (≈ 8.64 µM) | 50 µg/mL (≈ 138 µM) | 3.13 µg/mL (≈ 8.64 µM) | CCn1cc(C(=O)O)c(=O)c2cc(F)c(N3CCN(C(C)=O)CC3)nc21 | – | – | – | – |
| 6.25 µg/mL (≈ 19.8 µM) | 25 µg/mL (≈ 79 µM) | 25 µg/mL (≈ 79 µM) | CCn1cc(C(=O)O)c(=O)c2ccc(N3CCN(C)CC3)nc21 | – | – | – | – |
| 0.78 µg/mL (≈ 2.28 µM) | 6.25 µg/mL (≈ 18.3 µM) | 6.25 µg/mL (≈ 18.3 µM) | O=C(O)c1cn(C(F)F)c2nc(N3CCNCC3)c(F)cc2c1=O | – | – | – | – |
| 0.2 µg/mL (≈ 0.624 µM) | 0.78 µg/mL (≈ 2.44 µM) | 0.78 µg/mL (≈ 2.44 µM) | CCn1cc(C(=O)O)c(=O)c2cc(F)c(N3CCNCC3)nc21 [ENOXACIN] | – | – | – | – |
| 3.13 µg/mL (≈ 9.86 µM) | 6.25 µg/mL (≈ 19.7 µM) | > 100 µg/mL | CCn1cc(C(=O)O)c(=O)c2cc(N)c(N3CCNCC3)nc21 | – | – | – | – |
| > 100 µg/mL | > 100 µg/mL | 12.5 µg/mL (≈ 38.8 µM) | CCn1cc(C(=O)O)c(=O)c2cc(Cl)c(N3CCCC3)nc21 | – | – | – | – |
| 1.56 µg/mL (≈ 4.48 µM) | 12.5 µg/mL (≈ 35.9 µM) | 3.13 µg/mL (≈ 8.99 µM) | CCn1cc(C(=O)O)c(=O)c2cc(F)c(N3CCN(C=O)CC3)nc21 | – | – | – | – |
| 12.5 µg/mL (≈ 31.5 µM) | > 100 µg/mL | 6.25 µg/mL (≈ 15.8 µM) | CCn1cc(C(=O)O)c(=O)c2cc(F)c(N3CCN(c4ccccc4)CC3)nc21 | – | – | – | – |
| 1.56 µg/mL (≈ 4.77 µM) | 6.25 µg/mL (≈ 19.1 µM) | 6.25 µg/mL (≈ 19.1 µM) | CCn1cc(C(=O)O)c(=O)c2cc(C#N)c(N3CCNCC3)nc21 | – | – | – | – |
| 1.56 µg/mL (≈ 4.71 µM) | 12.5 µg/mL (≈ 37.7 µM) | 25 µg/mL (≈ 75.4 µM) | CCn1cc(C(=O)O)c(=O)c2cc(N)c(N3CCN(C)CC3)nc21 | – | – | – | – |
| 1.56 µg/mL (≈ 4.45 µM) | 12.5 µg/mL (≈ 35.6 µM) | 6.25 µg/mL (≈ 17.8 µM) | CCn1cc(C(=O)O)c(=O)c2cc(Cl)c(N3CCN(C)CC3)nc21 | – | – | – | – |
| > 100 µg/mL | > 100 µg/mL | > 100 µg/mL | CCn1cc(C(=O)O)c(=O)c2cc(N)c(N3CCCC3)nc21 | – | – | – | – |
| – | 6.25 µg/mL (≈ 20.6 µM) | 6.25 µg/mL (≈ 20.6 µM) | CCn1cc(C(=O)O)c(=O)c2cnc(N3CCNCC3)nc21 [PIPEMIDIC ACID] | – | – | 70.8 mg/kg | 12.8 mg/kg |

From ChEMBL document CHEMBL1122582, “Pyridonecarboxylic acids as antibacterial agents. 2. Synthesis and structure-activity relationships of 1,6,7-trisubstituted 1,4-dihydro-4-oxo-1,8-naphthyridine-3-carboxylic acids, including enoxacin, a new antibacterial agent” (J Med Chem, 1984)
